In ChEMBL document CHEMBL3102706, “Natural occurrence of organofluorine and other constituents from Streptomyces sp. TC1” (J Nat Prod, 2014):
Calls of active or inactive are those of the source. The calls are words filed in the database; no cut-off is given here.

Tests used:
[1] = Antioxidant activity assessed as superoxide radical scavenging activity by NBT reduction assay; type: functional
[2] = Antioxidant activity assessed as trolox equivalents of ABTS radical scavenging activity after 30 mins by TEAC assay; type: functional
How it was run: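 ABTS (7 mM in water) was oxidized with 2.45 mM potassium persulfate (final) for 12–16 h in the dark at room temperature. The radical was diluted in ethanol to A734 0.700 ± 0.02 at 30 °C, then added to sample or Trolox standards (final 0–15 μM). A734 was read at 30 °C, 30 min after mixing. Results are given as μmol Trolox equivalent/g.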

[3] = Antioxidant activity assessed as hydroxyl radical scavenging activity after 15 mins by spectrophotometric analysis; type: functional
[4] = tested on: Radical scavenging activity; experiment: Antioxidant activity assessed as DPPH radical scavenging activity; type: functional
[5] = Antioxidant activity assessed as EDTA equivalent of chelating effect after 10 mins by spectrophotometric analysis; type: functional
How it was run: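 Ferrous-ion chelation: compounds or EDTA standard added to 2 mmol/L FeCl2 solution, then 5 mmol/L ferrozine added to start reaction. Mixture shaken vigorously and left 10 min at room temperature. Absorbance read at 562 nm. Activity expressed as mg EDTA equivalent/g.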

HCT-116 = experiment: Cytotoxicity against human HCT116 cells; type: functional, cell-based
DNA [6] = experiment: Displacement of ethidium bromide from calf thymus DNA by spectrometric analysis; type: nucleic-acid assay; conditions: Bos taurus
How it was run: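 Competitive EtBr displacement from CT-DNA monitored by emission spectroscopy. Kq taken as slope of I0/I versus [Q]. Kapp obtained from KEB[EB] = Kapp[compound], using compound concentration giving 50% loss of EB fluorescence, KEB = 1.0 × 10^7 M−1, [EB] = 5 μM.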

AGS = experiment: Cytotoxicity against human AGS cells; type: functional, cell-based
Albumin = Albumin (Bos taurus, UniProt P02769); experiment: Binding affinity to bovine serum albumin at 25 uM by fluorescence spectra analysis; type: ADME; conditions: cattle, isolated protein
HeLa = experiment: Cytotoxicity against human HeLa cells; type: functional, cell-based
DNA [7] = experiment: Binding affinity to calf thymus DNA by absorption titration; conditions: Bos taurus

Albumin, sequence (P02769 whole entry): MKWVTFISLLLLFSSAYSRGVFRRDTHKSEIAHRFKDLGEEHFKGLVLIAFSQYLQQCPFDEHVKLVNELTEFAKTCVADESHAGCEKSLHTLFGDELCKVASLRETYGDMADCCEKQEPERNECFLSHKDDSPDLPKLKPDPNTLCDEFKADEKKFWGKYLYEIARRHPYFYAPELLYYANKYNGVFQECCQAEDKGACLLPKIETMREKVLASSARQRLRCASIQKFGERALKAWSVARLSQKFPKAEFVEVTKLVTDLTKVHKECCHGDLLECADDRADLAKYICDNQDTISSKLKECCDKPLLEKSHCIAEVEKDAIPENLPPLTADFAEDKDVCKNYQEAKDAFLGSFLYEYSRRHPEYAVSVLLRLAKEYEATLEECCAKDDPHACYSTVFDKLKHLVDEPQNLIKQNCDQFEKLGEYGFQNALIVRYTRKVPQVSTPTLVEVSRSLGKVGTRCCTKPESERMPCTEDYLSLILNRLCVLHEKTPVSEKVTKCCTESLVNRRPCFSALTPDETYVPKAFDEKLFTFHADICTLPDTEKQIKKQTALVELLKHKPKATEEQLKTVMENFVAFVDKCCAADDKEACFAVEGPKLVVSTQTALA

Row | Structure (SMILES) | IC50 [1] [µM] | Activity [2] [µmol/g] | IC50 [3] [µM] | IC50 [4] [µM] | Activity [5] [mg/g] | Activity (HCT-116) | Kapp (DNA [6]) [×10⁵ /M] | Kq (DNA [6]) [×10⁴ /M] | Activity (AGS) | Activity (Albumin) | Activity (HeLa) | Kb (DNA [7]) [×10⁴ /M]
1 | Cc1cc(C(C)(C)C)c(O)c(C(C)(C)C)c1 [BUTYLATED HYDROXYTOLUENE] | 8.6 | 6050 | 11.5 | 4.5 | 15.4 |  |  |  |  |  |  | 
2 | CC(C)(C)c1cc(CCC(=O)O)cc(C(C)(C)C)c1F | 8.4 | 6740 | 25.8 | 8.4 | 4.5 | inactive | 1.6 | 1.71 | inactive | Active | inactive | 3.13
3 | C=CCC(CC=C)(CC=C)c1ccc(CCCCCCCCC)cc1O | 32.8 | 4020 | 31.1 | 14.9 | 8.4 | inactive | 0.34 | 0.68 | inactive | Active | inactive | 2.23
4 | CC(C)C[C@H](NC(=O)[C@@H](O)C[C@H](N)CN)C(N)=O | 34.6 | 4090 | 35.5 | 34.7 | 11.9 | inactive | 0.13 | 0.26 | inactive | Active | inactive | 2.36
5 | C[C@@H]1O[C@@H](OC[C@H]2O[C@@H](Oc3c(-c4ccc(O)c(O)c4)oc4cc(O)cc(O)c4c3=O)[C@H](O)[C@@H](O)[C@@H]2O)[C@H](O)[C@H](O)[C@H]1O [RUTIN] | 4.7 | 10100 | 19.4 | 4.7 | 18.5 |  |  |  |  |  |  | 
